Data reported in ChEMBL document CHEMBL4312027, “Synthesis, characterization, and biological activity of a triphenylphosphonium-containing imidazolium salt against select bladder cancer cell lines” (Eur J Med Chem, 2020).
Calls of active or inactive are those of the source. The calls are words filed in the database; no cut-off is given here.

Experiments:
RT-112 [1] = experiment: Cell cycle arrest in human RT112 cells assessed as increase in cell accumulation at sub-G1 phase at 250 uM incubated for 1 hr measured after culturing in normal medium for 24 hrs by propidium iodide/RNase staining based FACScan flow cytometry analysis; assay type: functional
Procedure, shortened: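 Seeded at 300,000 cells/well in triplicate per treatment; 24 h later exposed to 250 or 500 μM or vehicle for 1 h. After 24 h in normal media, media plus cells were collected, washed, fixed in cold 70% ethanol (4 °C, 30 min), treated with phosphate citric acid buffer, stained with PI/RNase and gated for sub-G1 by flow cytometry.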

UMUC3 = experiment: Anticlonogenic activity against human UM-UC-3 cells assessed as no colony formation at 250 to 500 uM incubated for 1 hr measured after culturing in normal medium for 10 days by crystal violet staining assay; assay type: functional, cell-based
Procedure, shortened: (§1)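 Cells seeded at 500/well, treated 24 h later with 250 or 500 μM drug or vehicle for 1 h. Cells were then grown in normal media for 10 days, stained with 0.5% crystal violet in 20% MeOH/water at 4 °C for 5 min, washed, dried and imaged. Run in triplicate.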

A549 = experiment: Growth inhibition of human A549/ATCC cells assessed as growth percent at 10 uM incubated for 48 hrs by sulforhodamine B assay relative to control; assay type: functional; details: A549, 48 h, read-out: Activity
MCF7 = experiment: Growth inhibition of human MCF7 cells assessed as growth percent at 10 uM incubated for 48 hrs by sulforhodamine B assay relative to control; assay type: functional; details: MCF7, 48 h, read-out: Activity
RPMI-8226 = experiment: Growth inhibition of human RPMI8226 cells assessed as growth percent at 10 uM incubated for 48 hrs by sulforhodamine B assay relative to control; assay type: functional; details: RPMI-8226, 48 h, read-out: Activity
TK-10 = experiment: Growth inhibition of human TK10 cells assessed as growth percent at 10 uM incubated for 48 hrs by sulforhodamine B assay relative to control; assay type: functional; details: TK-10, 48 h, read-out: Activity
Mus musculus [2] = experiment: Induction of urothelium exfoliation in anesthetized female mouse model assessed as decrease in urothelial cell height at 750 to 1500 uM administered via intravesical instillation after bladder evacuation treated for 1 hr followed by repetition of the treatment after 24 hrs and measured at 24 hrs after final treatment by hematoxylin and eosin staining based analysis; assay type: organism-based; details: in vivo, other
Procedure, shortened: (§2)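 Female mice anesthetized, 1–3% isoflurane. Bladder evacuated, then 100 μL of 750 or 1500 μM in 10% DMSO/PBS (or vehicle) instilled by 24G angiocatheter. Catheter left in place for a 1 h dwell. Repeated after 24 h; mice sacrificed 24 h after final dose. Bladder histology read for urothelial height and layers.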

RT-112 [3] = experiment: Induction of apoptosis in human RT112 cells assessed as increase in PARP cleavage at 500 uM incubated for 1 hr and measured immediately after treatment by Western blot analysis; assay type: functional, cell-based
Procedure, shortened: (§3)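 RT112 seeded 300,000/well; after 24 h, 250 or 500 μM or vehicle. Cells plus floating debris harvested immediately or 24 h after treatment, lysed in RIPA with protease inhibitors. About 30 μg protein heated 10 min at 95 °C with DTT, run on SDS-PAGE. Immunoblotted for PARP and caspase 9, Ran as loading control, ECL detection.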

RT-4 = experiment: Growth inhibition of human RT4 cells at 500 uM by Celltiter-Glo luminescent cell viability assay; assay type: functional, cell-based; details: TDE = time-dependent effect
Procedure, shortened: (§4)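 Cells seeded 10000/well, 24 h, then exposed in ATCC-recommended medium to 62.5–2000 μM (two-fold steps) or vehicle for the set time (5–60 min), then normal medium. After 24 h, plates equilibrated 30 min at room temperature, CellTiter-Glo added, 2 min at room temperature, luminescence read. Survival relative to vehicle control; quadruplicate.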

RT-112 [4] = experiment: Growth inhibition of human RT112 cells at 250 uM measured after 5 to 60 mins by Celltiter-Glo luminescent cell viability assay; assay type: functional, cell-based
BT-549 = experiment: Growth inhibition of human BT549 cells assessed as growth percent at 10 uM incubated for 48 hrs by sulforhodamine B assay relative to control; assay type: functional; details: BT-549, 48 h, read-out: Activity
MOLT-4 = experiment: Growth inhibition of human MOLT4 cells assessed as growth percent at 10 uM incubated for 48 hrs by sulforhodamine B assay relative to control; assay type: functional; details: MOLT-4, 48 h, read-out: Activity
RT-112 [5] = experiment: Induction of apoptosis in human RT112 cells assessed as increase in caspase 9 cleavage at 250 uM incubated for 1 hr and measured immediately after treatment by Western blot analysis; assay type: functional, cell-based; procedure, shortened: as §3
HOP-92 = experiment: Growth inhibition of human HOP92 cells assessed as growth percent at 10 uM incubated for 48 hrs by sulforhodamine B assay relative to control; assay type: functional; details: HOP-92, 48 h, read-out: Activity
SR = experiment: Growth inhibition of human SR cells assessed as growth percent at 10 uM incubated for 48 hrs by sulforhodamine B assay relative to control; assay type: functional; details: read-out: Activity
[6] = Toxicity in anesthetized female mouse model assessed as inflammation at 750 to 1500 uM administered via intravesical instillation after bladder evacuation treated for 1 hr followed by repetition of the treatment after 24 hrs and measured at 24 hrs after final treatment; details: in vivo, other; procedure, shortened: as §2
[7] = Solubility of compound in water; assay type: physicochemical
OVCAR-4 = experiment: Growth inhibition of human OVCAR4 cells assessed as growth percent at 10 uM incubated for 48 hrs by sulforhodamine B assay relative to control; assay type: functional; details: OVCAR-4, 48 h, read-out: Activity
SK-MEL-28 = experiment: Growth inhibition of human SK-MEL-28 cells assessed as growth percent at 10 uM incubated for 48 hrs by sulforhodamine B assay relative to control; assay type: functional; details: SK-MEL-28, 48 h, read-out: Activity
RT-112 [8] = experiment: Growth inhibition of human RT112 cells at 1000 uM measured after 5 mins by Celltiter-Glo luminescent cell viability assay; assay type: functional, cell-based; procedure, shortened: as §4
RT-112 [9] = experiment: Induction of apoptosis in human RT112 cells assessed as caspase 9 cleavage at 250 to 500 uM incubated for 1 hr and measured at 24 hrs after treatment by Western blot analysis; assay type: functional, cell-based; procedure, shortened: as §3
SNB-75 = experiment: Growth inhibition of human SNB75 cells assessed as growth percent at 10 uM incubated for 48 hrs by sulforhodamine B assay relative to control; assay type: functional; details: SNB-75, 48 h, read-out: Activity
SNB-19 = experiment: Growth inhibition of human SNB19 cells assessed as growth percent at 10 uM incubated for 48 hrs by sulforhodamine B assay relative to control; assay type: functional; details: SNB-19, 48 h, read-out: Activity
SF-539 = experiment: Growth inhibition of human SF539 cells assessed as growth percent at 10 uM incubated for 48 hrs by sulforhodamine B assay relative to control; assay type: functional; details: SF-539, 48 h, read-out: Activity
RT-112 [10] = experiment: Induction of apoptosis in human RT112 cells assessed as increase in PARP cleavage at 500 uM incubated for 1 hr measured at 24 hrs after treatment by Western blot analysis; assay type: functional, cell-based; procedure, shortened: as §3
J82 = experiment: Anticlonogenic activity against human J82 cells assessed as decrease in colony formation at 250 to 500 uM incubated for 1 hr measured after culturing in normal medium for 10 days by crystal violet staining assay; assay type: functional, cell-based; procedure, shortened: as §1
Mus musculus [11] = experiment: Antitumor activity against anesthetized BBN-induced bladder tumor mouse model assessed as increase in cleaved caspase 3 level in necrotic region at 1500 uM administered via intravesical instillation treated for 1 hr administered as 2 doses at 24 hrs interval and measured at 24 hrs after final treatment by hematoxylin and eosin staining based immunohistochemical analysis; assay type: functional, organism-based

With `[Br-].[Br-].c1ccc([P+](CCCc2n(Cc3ccc4ccccc4c3)c3ccccc3[n+]2Cc2ccc3ccccc3c2)(c2ccccc2)c2ccccc2)cc1` the Activity (RT-112 [1]) was “Active”, the inhibition (UMUC3) was “Active” and the growth at 10 µM (A549) was 80.2%. The growth at 10 µM (MCF7) was 73.9%, the growth at 10 µM (RPMI-8226) was 6.9% and the growth at 10 µM (TK-10) was 89.2%. For the same compound, the Activity (Mus musculus [2]) was “Non-Toxic”, the Activity (RT-112 [3]) was “Active” and the “growth inhibition (GI)” value (RT-4) was “Tde”. For the same compound, the “growth inhibition (GI)” value (RT-112 [4]) was “Active”, the growth at 10 µM (BT-549) was 68.1% and the growth at 10 µM (MOLT-4) was 57.6%. For the same compound, the Activity (RT-112 [5]) was “Active”, the growth at 10 µM (HOP-92) was 46.3% and the growth at 10 µM (SR) was 30.8%. The Activity [6] was “Non-Toxic”, the solubility [7] was 8000 µg/mL and the growth at 10 µM (OVCAR-4) was 74.4%. For the same compound, the growth at 10 µM (SK-MEL-28) was 37.1%, the “growth inhibition (GI)” value (RT-112 [8]) was “Active” and the Activity (RT-112 [9]) was “inactive”. For the same compound, the growth at 10 µM (SNB-75) was 91%, the growth at 10 µM (SNB-19) was 38.5% and the growth at 10 µM (SF-539) was 36.8%. For the same compound, the Activity (RT-112 [10]) was “Active”, the inhibition (J82) was “Active” and the Activity (Mus musculus [11]) was “Active”.
